# Activity calls are given as the source filed them. No cut-off for these calls is given here.
# How the values were obtained:
# [1] = biological target: Metabotropic glutamate receptor 4 (Rattus norvegicus) (UniProt P31423); experiment: Displacement of [3H]ML128 from rat mGlu4 receptor expressed in CHO cells at 10 uM after 30 mins by liquid scintillation counting analysis; assay type: cell-based
# Outline: (§1)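 Whole freshly harvested CHO cells stably expressing rat mGlu4 (G418-selected), 50 000 per tube, incubated with 10 nM [3H]1 plus competitor (0.01 nM–10 μM) 30 min at room temperature. Cells pelleted at 4 °C, washed three times with cold medium, lysed in 0.5% NaOH at 56 °C, then counted by liquid scintillation. Nonspecific binding defined with 10 μM unlabeled 1. Triplicates.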
# [2] = biological target: Metabotropic glutamate receptor 4 (Rattus norvegicus, UniProt P31423); experiment: Displacement of [3H]ML128 from rat mGlu4 receptor expressed in CHO cells after 30 mins by liquid scintillation counting analysis; assay type: cell-based; outline: as §1
# Cerebellum [3] = experiment: Drug uptake in Sprague-Dawley rat cerebellum at 37 MBq, iv after 20 mins by PET imaging analysis; assay type: ADME, organism-based; conditions: in vivo
# Outline: (§2)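 Male Sprague–Dawley rats under 1.0–1.5% isoflurane/nitrous oxide received [18F]3 (37 MBq) via tail-vein catheter. Dynamic PET was acquired for 60 min, followed by CT for anatomy and attenuation correction. Regional brain time–activity curves were generated. For blocking, animals were given iv 5 min before tracer either 2·HCl 10 mg/kg in saline with 10% ethanol and 10% Tween20 (n = 4) or MTEP·HCl 10 mg/kg in 0.9% saline (n = 3).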
# Thalamus [4] = experiment: Drug uptake in Sprague-Dawley rat thalamus at 37 MBq, iv administered 5 mins post N-(3-(difluoromethoxy)phenyl)-2-picolinamide hydrochloride challenge measured after 20 mins by PET imaging analysis; assay type: ADME, organism-based; conditions: in vivo; outline: as §2
# Brain [5] = experiment: Drug uptake in Sprague-Dawley rat whole brain at 37 MBq, iv after 20 mins by PET imaging analysis; assay type: ADME, organism-based; conditions: in vivo; outline: as §2
# [6] = system: Cerebellum (Macaca mulatta); experiment: Drug uptake in rhesus monkey cerebellum at 189 MBq, iv after 3 mins by PET imaging analysis; conditions: in vivo, 0.05 h
# Hippocampus [7] = experiment: Drug uptake in Sprague-Dawley rat hippocampus at 37 MBq, iv administered 5 mins post N-(3-(difluoromethoxy)phenyl)-2-picolinamide hydrochloride challenge measured after 20 mins by PET imaging analysis; assay type: ADME, organism-based; conditions: in vivo; outline: as §2
# Striatum [8] = experiment: Drug uptake in Sprague-Dawley rat striatum at 37 MBq, iv after 20 mins by PET imaging analysis; assay type: ADME, organism-based; conditions: in vivo; outline: as §2
# Striatum [9] = experiment: Drug uptake in Sprague-Dawley rat striatum at 37 MBq, iv administered 5 mins post MTEP.HCl challenge measured after 20 mins by PET imaging analysis; assay type: ADME, organism-based; conditions: in vivo; outline: as §2
# Brain [10] = experiment: Drug uptake in Sprague-Dawley rat whole brain at 37 MBq, iv administered 5 mins post N-(3-(difluoromethoxy)phenyl)-2-picolinamide hydrochloride challenge measured after 20 mins by PET imaging analysis; assay type: ADME, organism-based; conditions: in vivo; outline: as §2
# [11] = system: Striatum (Macaca mulatta); experiment: Drug uptake in rhesus monkey striatum at 189 MBq, iv after 3 mins by PET imaging analysis; conditions: in vivo, 0.05 h
# [12] = Drug uptake in rhesus monkey cerebellum at 189 MBq, iv after 40 mins by PET imaging analysis; conditions: in vivo
# Hippocampus [13] = experiment: Drug uptake in Sprague-Dawley rat hippocampus at 37 MBq, iv after 20 mins by PET imaging analysis; assay type: ADME, organism-based; conditions: in vivo; outline: as §2
# [14] = system: Thalamus (Macaca mulatta); experiment: Drug uptake in rhesus monkey thalamus at 189 MBq, iv after 40 mins by PET imaging analysis; conditions: in vivo
# Cerebellum [15] = experiment: Drug uptake in Sprague-Dawley rat cerebellum at 37 MBq, iv administered 5 mins post MTEP.HCl challenge measured after 20 mins by PET imaging analysis; assay type: ADME, organism-based; conditions: in vivo; outline: as §2
# [16] = system: Striatum (Macaca mulatta); experiment: Drug uptake in rhesus monkey striatum at 189 MBq, iv after 20 mins by PET imaging analysis; conditions: in vivo
# [17] = system: Thalamus (Macaca mulatta); experiment: Drug uptake in rhesus monkey thalamus at 189 MBq, iv after 20 mins by PET imaging analysis; conditions: in vivo
# Brain [18] = experiment: Drug uptake in Sprague-Dawley rat whole brain at 37 MBq, iv administered 5 mins post MTEP.HCl challenge measured after 20 mins by PET imaging analysis; assay type: ADME, organism-based; conditions: in vivo; outline: as §2
# Cortex [19] = experiment: Drug uptake in Sprague-Dawley rat cortex at 37 MBq, iv administered 5 mins post MTEP.HCl challenge measured after 20 mins by PET imaging analysis; assay type: ADME, organism-based; conditions: in vivo; outline: as §2
# [20] = system: Striatum (Macaca mulatta); experiment: Drug uptake in rhesus monkey striatum at 189 MBq, iv after 40 mins by PET imaging analysis; conditions: in vivo
# Cerebellum [21] = experiment: Drug uptake in Sprague-Dawley rat cerebellum at 37 MBq, iv administered 5 mins post N-(3-(difluoromethoxy)phenyl)-2-picolinamide hydrochloride challenge measured after 20 mins by PET imaging analysis; assay type: ADME, organism-based; conditions: in vivo; outline: as §2
# Thalamus [22] = experiment: Drug uptake in Sprague-Dawley rat thalamus at 37 MBq, iv after 20 mins by PET imaging analysis; assay type: ADME, organism-based; conditions: in vivo; outline: as §2
# [23] = system: Cerebellum (Macaca mulatta); experiment: Drug uptake in rhesus monkey cerebellum at 189 MBq, iv after 20 mins by PET imaging analysis; conditions: in vivo
# [24] = system: Thalamus (Macaca mulatta); experiment: Drug uptake in rhesus monkey thalamus at 189 MBq, iv after 3 mins by PET imaging analysis; conditions: in vivo, 0.05 h
# Striatum [25] = experiment: Drug uptake in Sprague-Dawley rat striatum at 37 MBq, iv administered 5 mins post N-(3-(difluoromethoxy)phenyl)-2-picolinamide hydrochloride challenge measured after 20 mins by PET imaging analysis; assay type: ADME, organism-based; conditions: in vivo; outline: as §2
# Thalamus [26] = experiment: Drug uptake in Sprague-Dawley rat thalamus at 37 MBq, iv administered 5 mins post MTEP.HCl challenge measured after 20 mins by PET imaging analysis; assay type: ADME, organism-based; conditions: in vivo; outline: as §2
# [27] = system: Hippocampus (Macaca mulatta); experiment: Drug uptake in rhesus monkey hippocampus at 189 MBq, iv after 20 mins by PET imaging analysis; conditions: in vivo
# Macaca mulatta = experiment: Drug uptake in rhesus monkey hippocampus at 189 MBq, iv after 40 mins by PET imaging analysis; conditions: in vivo
# Cortex [28] = experiment: Drug uptake in Sprague-Dawley rat cortex at 37 MBq, iv administered 5 mins post N-(3-(difluoromethoxy)phenyl)-2-picolinamide hydrochloride challenge measured after 20 mins by PET imaging analysis; assay type: ADME, organism-based; conditions: in vivo; outline: as §2
# [29] = Drug metabolism in iv dosed rhesus monkey blood after 5 mins; conditions: in vivo
# Hippocampus [30] = experiment: Drug uptake in Sprague-Dawley rat hippocampus at 37 MBq, iv administered 5 mins post MTEP.HCl challenge measured after 20 mins by PET imaging analysis; assay type: ADME, organism-based; conditions: in vivo; outline: as §2
# Cortex [31] = experiment: Drug uptake in Sprague-Dawley rat cortex at 37 MBq, iv after 20 mins by PET imaging analysis; assay type: ADME, organism-based; conditions: in vivo; outline: as §2
# [32] = system: Hippocampus (Macaca mulatta); experiment: Drug uptake in rhesus monkey hippocampus at 189 MBq, iv after 3 mins by PET imaging analysis; conditions: in vivo, 0.05 h
# [33] = Drug metabolism in iv dosed Sprague-Dawley rat blood after 5 mins; assay type: ADME, organism-based; conditions: read-out: Drug metabolism
# [34] = biological target: Metabotropic glutamate receptor 1 (Homo sapiens) (UniProt Q13255); experiment: Activity at human mGlu1 receptor expressed in CHO cells after 45 mins by intracellular inositol phosphates accumulation assay
# [35] = biological target: Metabotropic glutamate receptor 5 (Homo sapiens) (UniProt P41594); experiment: Activity at human mGlu5 receptor expressed in CHO cells after 45 mins by intracellular inositol phosphates accumulation assay
# [36] = biological target: Metabotropic glutamate receptor 8 (Homo sapiens) (UniProt O00222); experiment: Binding affinity to human mGlu8 receptor
# Chain of Metabotropic glutamate receptor 8 (Homo sapiens) (O00222 whole entry): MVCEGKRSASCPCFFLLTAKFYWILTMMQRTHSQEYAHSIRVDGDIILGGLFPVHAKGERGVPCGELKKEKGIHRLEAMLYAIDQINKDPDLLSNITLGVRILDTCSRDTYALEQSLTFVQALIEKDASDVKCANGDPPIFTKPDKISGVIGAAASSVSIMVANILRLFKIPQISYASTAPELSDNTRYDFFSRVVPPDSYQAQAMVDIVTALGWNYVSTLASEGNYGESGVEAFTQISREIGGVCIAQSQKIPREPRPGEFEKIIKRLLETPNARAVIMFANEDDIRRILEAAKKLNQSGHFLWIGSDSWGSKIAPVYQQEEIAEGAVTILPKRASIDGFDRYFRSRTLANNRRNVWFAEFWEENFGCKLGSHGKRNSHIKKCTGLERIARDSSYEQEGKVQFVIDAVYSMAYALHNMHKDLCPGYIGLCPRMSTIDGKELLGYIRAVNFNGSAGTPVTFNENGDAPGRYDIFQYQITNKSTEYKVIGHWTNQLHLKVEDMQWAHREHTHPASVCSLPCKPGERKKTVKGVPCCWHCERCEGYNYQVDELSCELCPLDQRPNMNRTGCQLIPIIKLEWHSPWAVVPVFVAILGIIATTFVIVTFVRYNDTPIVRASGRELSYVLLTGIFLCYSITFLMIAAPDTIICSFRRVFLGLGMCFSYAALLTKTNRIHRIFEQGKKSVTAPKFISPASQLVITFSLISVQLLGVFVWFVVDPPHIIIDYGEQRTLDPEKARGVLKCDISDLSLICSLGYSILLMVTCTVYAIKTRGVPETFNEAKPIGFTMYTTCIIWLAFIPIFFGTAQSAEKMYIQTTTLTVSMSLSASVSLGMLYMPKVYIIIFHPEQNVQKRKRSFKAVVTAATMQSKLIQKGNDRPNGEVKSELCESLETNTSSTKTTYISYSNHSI
# Chain of Metabotropic glutamate receptor 4 (Rattus norvegicus) (P31423 whole entry): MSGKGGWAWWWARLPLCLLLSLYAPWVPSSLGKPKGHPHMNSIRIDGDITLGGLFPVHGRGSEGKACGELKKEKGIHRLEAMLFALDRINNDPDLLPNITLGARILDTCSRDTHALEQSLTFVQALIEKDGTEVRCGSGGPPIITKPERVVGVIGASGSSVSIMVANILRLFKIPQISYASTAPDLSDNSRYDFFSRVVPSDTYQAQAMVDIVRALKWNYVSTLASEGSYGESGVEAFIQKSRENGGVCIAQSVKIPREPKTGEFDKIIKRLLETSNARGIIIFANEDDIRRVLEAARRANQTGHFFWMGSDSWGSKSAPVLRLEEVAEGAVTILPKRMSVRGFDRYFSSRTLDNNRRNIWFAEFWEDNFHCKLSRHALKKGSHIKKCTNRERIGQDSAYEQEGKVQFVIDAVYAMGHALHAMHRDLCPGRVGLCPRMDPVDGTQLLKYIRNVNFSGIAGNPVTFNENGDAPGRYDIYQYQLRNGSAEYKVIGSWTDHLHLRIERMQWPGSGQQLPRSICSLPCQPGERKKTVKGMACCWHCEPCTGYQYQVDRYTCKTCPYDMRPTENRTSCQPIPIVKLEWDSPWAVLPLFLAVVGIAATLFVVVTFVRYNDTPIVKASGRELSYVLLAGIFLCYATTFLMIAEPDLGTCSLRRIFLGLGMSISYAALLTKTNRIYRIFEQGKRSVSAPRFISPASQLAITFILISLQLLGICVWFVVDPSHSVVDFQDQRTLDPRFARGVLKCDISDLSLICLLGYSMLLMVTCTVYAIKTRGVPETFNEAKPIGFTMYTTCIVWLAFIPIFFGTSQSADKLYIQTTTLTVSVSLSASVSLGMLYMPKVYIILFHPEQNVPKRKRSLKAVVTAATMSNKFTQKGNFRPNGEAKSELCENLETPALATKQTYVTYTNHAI
# Chain of Metabotropic glutamate receptor 4 (P31423 whole entry): as above
# Chain of Metabotropic glutamate receptor 1 (Homo sapiens) (Q13255 19-1194 limits assumed): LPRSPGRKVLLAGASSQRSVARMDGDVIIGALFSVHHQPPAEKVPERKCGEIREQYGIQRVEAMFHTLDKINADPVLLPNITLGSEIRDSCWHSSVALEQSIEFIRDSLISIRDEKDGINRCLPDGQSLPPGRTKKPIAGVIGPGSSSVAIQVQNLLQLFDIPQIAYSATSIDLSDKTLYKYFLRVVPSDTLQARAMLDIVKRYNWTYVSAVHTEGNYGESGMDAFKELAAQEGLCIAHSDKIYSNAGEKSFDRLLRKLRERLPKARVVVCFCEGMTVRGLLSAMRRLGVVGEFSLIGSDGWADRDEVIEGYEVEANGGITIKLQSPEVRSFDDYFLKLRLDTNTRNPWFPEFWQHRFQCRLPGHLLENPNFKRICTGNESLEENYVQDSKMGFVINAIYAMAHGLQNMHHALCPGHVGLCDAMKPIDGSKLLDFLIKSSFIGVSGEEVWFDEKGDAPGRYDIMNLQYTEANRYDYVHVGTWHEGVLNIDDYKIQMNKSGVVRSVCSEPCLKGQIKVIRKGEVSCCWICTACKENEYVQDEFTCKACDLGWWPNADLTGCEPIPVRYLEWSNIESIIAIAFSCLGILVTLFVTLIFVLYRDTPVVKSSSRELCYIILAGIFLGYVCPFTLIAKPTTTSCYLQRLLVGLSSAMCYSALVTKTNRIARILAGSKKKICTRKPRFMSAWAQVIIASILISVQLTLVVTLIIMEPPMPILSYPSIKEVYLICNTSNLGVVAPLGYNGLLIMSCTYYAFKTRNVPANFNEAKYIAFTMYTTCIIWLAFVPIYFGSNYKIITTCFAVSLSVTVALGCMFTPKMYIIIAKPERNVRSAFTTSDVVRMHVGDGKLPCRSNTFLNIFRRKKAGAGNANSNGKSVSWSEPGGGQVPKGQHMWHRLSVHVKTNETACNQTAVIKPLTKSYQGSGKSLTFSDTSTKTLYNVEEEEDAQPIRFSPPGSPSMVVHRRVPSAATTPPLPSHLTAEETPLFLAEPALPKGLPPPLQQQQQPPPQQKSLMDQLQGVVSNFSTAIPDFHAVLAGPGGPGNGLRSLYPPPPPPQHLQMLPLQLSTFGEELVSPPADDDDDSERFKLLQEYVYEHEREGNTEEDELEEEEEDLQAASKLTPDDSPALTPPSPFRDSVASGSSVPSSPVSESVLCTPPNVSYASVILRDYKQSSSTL
# Chain of Metabotropic glutamate receptor 5 (Homo sapiens) (P41594 21-1212 limits assumed): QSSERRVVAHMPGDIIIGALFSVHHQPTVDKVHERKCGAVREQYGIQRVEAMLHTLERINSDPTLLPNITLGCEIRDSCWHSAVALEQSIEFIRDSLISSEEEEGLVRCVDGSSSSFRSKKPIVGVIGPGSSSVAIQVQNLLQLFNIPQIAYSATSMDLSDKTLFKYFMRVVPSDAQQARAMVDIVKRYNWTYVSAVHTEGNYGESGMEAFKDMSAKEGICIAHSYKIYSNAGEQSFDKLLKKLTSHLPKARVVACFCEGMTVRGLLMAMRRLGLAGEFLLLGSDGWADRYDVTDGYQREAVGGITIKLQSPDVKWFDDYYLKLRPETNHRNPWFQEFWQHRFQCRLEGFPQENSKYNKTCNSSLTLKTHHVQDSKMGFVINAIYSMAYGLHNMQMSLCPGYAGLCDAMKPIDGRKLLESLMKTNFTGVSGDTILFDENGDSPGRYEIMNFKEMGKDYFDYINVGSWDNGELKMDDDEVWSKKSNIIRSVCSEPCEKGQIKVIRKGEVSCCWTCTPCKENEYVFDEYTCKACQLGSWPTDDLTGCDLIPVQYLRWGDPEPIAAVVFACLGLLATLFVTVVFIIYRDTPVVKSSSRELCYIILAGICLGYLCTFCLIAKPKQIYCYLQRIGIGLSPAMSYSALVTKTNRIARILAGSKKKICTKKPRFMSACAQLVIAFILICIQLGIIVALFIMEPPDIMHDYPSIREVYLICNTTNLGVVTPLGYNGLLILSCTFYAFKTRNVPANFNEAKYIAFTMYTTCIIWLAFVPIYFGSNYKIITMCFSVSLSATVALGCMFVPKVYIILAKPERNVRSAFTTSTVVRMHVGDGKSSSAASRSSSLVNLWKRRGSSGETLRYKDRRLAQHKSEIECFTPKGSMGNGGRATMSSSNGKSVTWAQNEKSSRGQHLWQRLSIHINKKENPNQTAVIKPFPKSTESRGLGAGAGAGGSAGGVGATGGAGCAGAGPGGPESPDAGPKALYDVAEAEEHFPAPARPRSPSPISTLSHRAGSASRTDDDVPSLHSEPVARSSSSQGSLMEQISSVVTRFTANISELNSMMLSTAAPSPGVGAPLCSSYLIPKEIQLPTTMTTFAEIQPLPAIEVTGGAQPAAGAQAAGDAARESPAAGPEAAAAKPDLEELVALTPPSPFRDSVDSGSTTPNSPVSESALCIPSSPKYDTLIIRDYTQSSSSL
smiles,measurement,setting,value
O=C(Nc1ccc(N2C(=O)c3cccc(I)c3C2=O)c(Cl)c1)c1ccccn1,inhibition,[1],96%
same,IC50,[2]; read-out: IC50,26.3 nM
same,IC50,[2]; read-out: pIC50 (converted),29.5 nM
COc1cc(NC(=O)c2ccccn2)ccc1Cl,inhibition,[1],100%
O=C(Nc1cccc(OC(F)F)c1)c1ccccn1,inhibition,[1],99.1%
O=C(Nc1ccc(N2C(=O)c3cccc([18F])c3C2=O)c(Cl)c1)c1ccccn1,Drug uptake,Cerebellum [3],Active
same,Drug uptake,Thalamus [4],Active
same,Drug uptake,Brain [5],Active
same,Drug uptake,[6],Active
same,Drug uptake,Hippocampus [7],Active
same,Drug uptake,Striatum [8],Active
same,Drug uptake,Striatum [9],Active
same,Drug uptake,Brain [10],Active
same,Drug uptake,[11],Active
same,Drug uptake,[12],Active
same,Drug uptake,Hippocampus [13],Active
same,Drug uptake,[14],Active
same,Drug uptake,Cerebellum [15],Active
same,Drug uptake,[16],50%
same,Drug uptake,[17],50%
same,Drug uptake,Brain [18],Active
same,Drug uptake,Cortex [19],Active
same,Drug uptake,[20],Active
same,Drug uptake,Cerebellum [21],Active
same,Drug uptake,Thalamus [22],Active
same,Drug uptake,[23],50%
same,Drug uptake,[24],Active
same,Drug uptake,Striatum [25],Active
same,Drug uptake,Thalamus [26],Active
same,Drug uptake,[27],50%
same,Drug uptake,Macaca mulatta,Active
same,Drug uptake,Cortex [28],Active
same,Stability,[29],Unstable
same,Drug uptake,Hippocampus [30],Active
same,Drug uptake,Cortex [31],Active
same,Drug uptake,[32],Active
same,metabolised at 5 min,[33],90%
Cc1cccc2c1C(=O)N(c1ccc(NC(=O)c3ccccn3)cc1Cl)C2=O,inhibition,[1],99.4%
same,IC50,[2]; read-out: IC50,4.2 nM
O=C(Nc1ccc(N2C(=O)c3cccc(F)c3C2=O)c(Cl)c1)c1ccccn1,Activity,[34],Active
same,Activity,[35],Active
same,inhibition,[1],99.4%
same,IC50,[2]; read-out: IC50,5.1 nM
same,Activity,[36],Active
O=C(Nc1ccc(N2C(=O)c3cccc(Br)c3C2=O)c(Cl)c1)c1ccccn1,inhibition,[1],96.6%
same,IC50,[2]; read-out: IC50,11.8 nM

# — ChEMBL document CHEMBL3351329, “Radiosynthesis and evaluation of an 18F-labeled positron emission tomography (PET) radioligand for metabotropic glutamate receptor subtype 4 (mGlu4)” (J Med Chem, 2014)
